# This is one part of a sample in which hits are shown more often than they occur.
# L major viab = reduces viability of Leishmania major promastigotes; resazurin fluorescence viability; inhibition, % at 10 µM; actives 9% (n = 200,000); in the data active = inhibition above about 50%;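 note: promastigotes grown with compound for 44 hours at 28 °C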
# Dynein transport = blocks dynein driven cargo transport along microtubules; actives 0.47% (n = 220,000); z-score, hits read low; AID 1381; 3617.4 mouse cells, GR-EGFP nuclear translocation imaging; test concentration mostly 20 µM; stimulated with dexamethasone, 1 µM; active compounds read low;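 active = plate z-score of nuclear minus cytoplasmic receptor signal below a set negative limit, without overly bright fluorescence or cell loss, cut at about -3.5 in these data, passing the limit was not always enough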;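 note: z-score of nuclear minus cytoplasmic ring GR-EGFP intensity difference per well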
#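 Buffer or medium: tet-free medium with charcoal-stripped serum / Also added: dexamethasone agonist, 1.0 µM final, for 30 min / Timing: induction 48 h, compound 1 h, agonist 30 min / Measured by: high-content fluorescence imaging after fixation / Read-out: nuclear-to-cytoplasmic GR-EGFP distribution per well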
# UPR XBP1 act = activators of adaptive arm of unfolded protein response (XBP1) | CHO-XBP1 luciferase reporter, IRE1-XBP1 UPR activation, luminescence; percent of tunicamycin response, DMSO as zero | activation, % at 20 µM | actives 0.33% (n = 330,000) | AID 463104;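 active = versus positive control, 20 µM dose yields 30% or more activation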
#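 Material: CHO cell line with stable XBP1 luciferase reporter; schedule: 16-18 h cell attachment at 37 °C, then 6 h compound exposure; signal: glow luminescence from Steady-Glo reagent; medium: serum-containing F12 medium, 10% FBS; benchmarks: tunicamycin 10 µg/mL and vehicle-only wells; read-out: percent activation relative to tunicamycin reference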
# T cruzi repl = T. cruzi replication inhibition; actives 1.4% (n = 300,000); inhibition, % (test concentration not listed); AID 1885; T. cruzi beta-gal in NIH3T3, luminescence, 90 h;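 active = mean inhibition across valid replicates above about 55%, limit read from the data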;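 note: signal also drops with host cell toxicity which is not excluded here; higher percent means less beta-gal luminescence so fewer parasites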
#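 System: NIH/3T3 fibroblasts plus reporter T. cruzi. Medium: DMEM plus 2% FBS. Probe or stimulus: 5000 reporter trypomastigotes per well. Compound: single 50 nL compound addition per well in DMSO. Incubation: co-culture of at least 90 h after 3 h attachment. Detection: GalScreen β-gal luminescence, detergent lysis, 60 min. Evaluation: parasite load inhibition, %.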
# CHOP inhibitor = blocks CHOP induction under ER stress. CHO-K1 CHOP-promoter luciferase, tunicamycin-induced, 15-18 h. inhibition, % at 10 µM. actives 3.8% (n = 220,000). AID 2732;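 active = compounds that reduced the stress-induced luciferase reporter signal by more than about 70% of percent inhibition, limit read from the data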
# CHOP UPR activ = apoptotic UPR (CHOP) activation. activation, % at 10 µM. AID 449763. CHO-CHOP luciferase reporter, luminescence; percent of tunicamycin response over DMSO baseline. actives 0.34% (n = 330,000);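 active = at 10 µM dose, activation of 40% or more, normalized to positive control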
#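 Material: CHO-CHOP cells, stable luciferase reporter of PERK-eIF2a-CHOP signalling; quantity: 500 reporter cells seeded per well; buffer or medium: F12 medium containing 10% fetal bovine serum; compound: one dose, 10 µM in 0.5% DMSO; incubation: 6 h compound treatment, 37 °C; measured by: Steady-Glo luciferase luminescence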
# A number is an active result; n = inactive; x = no result shown.
SMILES,L major viab,Dynein transport,UPR XBP1 act,T cruzi repl,CHOP inhibitor,CHOP UPR activ
Cc1sc(-c2c(C#N)c(N)nc3c2CCCCCC3)cc1[N+](=O)[O-],x,x,n,n,x,n
COc1cc(C)c(Br)cc1S(=O)(=O)NCCCN1CCOCC1,75.1,n,n,n,n,n
Cn1c(C(=O)NCCc2c[nH]c3ccccc23)cc2sccc21,n,n,n,n,x,n
CC1CCc2sc(C(=O)OC(C)C(=O)Nc3ncc(Cl)cc3Cl)cc2C1 (configuration not stated),n,n,n,n,90,n
CCOc1c(Cl)cc(CNCC(C)C)cc1OC,80,n,n,n,n,n
CCOc1ccccc1CN1CCC(CO)(CCOc2ccccc2)CC1,n,n,n,n,n,n
O=C(COC(=O)/C=C/c1ccc(Cl)cc1)NCCC1=CCCCC1,n,n,n,n,78,n
c1ccc(CN2CCCC3(CCCN(Cc4nc(COc5ccccc5)no4)C3)C2)cc1 (configuration not stated),n,n,n,61,n,n
Cc1cccc(Nc2nnc(SCC(=O)NCc3cccs3)s2)c1C,58.1,n,n,n,n,n
Cc1ccc(-c2cc(N)n[nH]2)cc1,n,n,n,n,n,n
COc1ccccc1C(=O)NCC(=O)NCc1cc(=O)n(C)c(=O)n1C,x,x,n,n,x,n
Cc1ccc(SCC2(O)CCN(S(=O)(=O)c3ccc(Cl)cc3)CC2)cc1,n,n,n,n,81,n
CCOC(=O)N1CCN(C(=O)CSCC(=O)Nc2nc(-c3ccc(-c4ccccc4)cc3)cs2)CC1,n,n,n,n,85.2,n
Clc1ccc2ccc3cccnc3c2n1,x,x,n,n,x,n
COc1ccc(OCCNC(=S)Nc2cccc3ccccc23)cc1,n,n,n,n,n,n
CCCCN(C(=O)CCC(=O)Nc1cc(C)on1)C(C(=O)NC1CCCC1)c1ccccc1C (configuration not stated),x,x,n,n,x,n
COC(=O)c1ccccc1NC(=S)N(Cc1ccc2c(c1)OCO2)Cc1cc2ccc(OC)cc2[nH]c1=O,58.1,n,n,n,n,n
Cn1nc(-c2ccc(Cl)cc2)c2cc(C(=O)NCC3CCCO3)sc21 (configuration not stated),n,n,n,n,n,n
Cc1ccccc1CN1CCN(C(=O)CC(C)C)CC1,x,x,n,n,x,n
O=C(NC1CCN(Cc2ccccc2)CC1)c1ccccc1Cl,x,x,n,n,x,n
Cc1nnc(SCc2nnc(-c3cccs3)o2)n1Cc1ccccc1,n,n,n,n,n,n
Cc1cc(CN(C)Cc2ccc(OCC(O)CN(C)Cc3ccccc3)cc2)on1 (configuration not stated),87.5,n,n,n,n,n
CCn1ncc(CN2CCCC(C(=O)c3cccc(OC(C)C)c3)C2)c1C (configuration not stated),80,n,n,65,n,n
CCC(C)(C)n1nnnc1C(c1ccccc1)N1CCc2ccccc2C1 (configuration not stated),77,n,n,n,n,n
COc1cc(/C=C/C(=O)c2ccc(O)cc2)ccc1OCC#N,99,n,n,n,n,n
SMILES,L major viab,Dynein transport,UPR XBP1 act,T cruzi repl,CHOP inhibitor,CHOP UPR activ
CCc1ccccc1NNC(=O)c1cc(C)on1,x,n,n,n,n,n
Clc1ccc(OCCCn2ccnc2)c(Br)c1,94.8,n,n,n,n,n
COc1ccc(C2CC(c3cccs3)=NN2C(=O)CSc2nc3c(cnn3-c3ccccc3)c(=O)[nH]2)cc1 (configuration not stated),85,n,n,n,76,n
Cc1[nH]c2ccccc2c1CCN(Cc1cccs1)C(=S)Nc1ccccc1,n,n,n,n,n,n
Fc1ccc(Oc2nc(-c3ccccn3)nc3ccccc23)cc1,x,n,n,n,n,n
Cc1cc(C(=O)N/N=C/c2cccc(OC(=O)c3cccc(Br)c3)c2)n[nH]1,x,x,n,x,x,n
NNc1nc2c(Cl)c(Cl)ccc2s1,99.2,n,n,n,n,n
Cc1oc2c(C)c3oc(=O)c(CCC(=O)NCCN4CCOCC4)c(C)c3cc2c1C,x,x,n,n,x,n
COCCOC(=O)C1=C(C)NC(C)=C(C(=O)OC(C)C)C1c1cccc([N+](=O)[O-])c1 (configuration not stated),66.2,n,n,62.0,n,n
c1ccc(Cn2nnnc2C(c2cccs2)N2CCc3ccccc3C2)cc1 (configuration not stated),51,n,n,n,76,n
COc1cc(OC)cc(C(=O)NC(C)c2ccc(Br)cc2)c1 (configuration not stated),n,n,n,n,n,n
Cc1noc(/C=C/c2cccs2)c1S(=O)(=O)N1CCC(C(=O)NCCCN2CCC(C)CC2)CC1,90,n,n,n,n,n
Cc1ccc(CNCCC2=CCCCC2)cc1,69.7,n,n,n,n,n
COc1ccc(C2=NN(C(=O)c3cccs3)C(c3ccccc3O)C2)cc1 (configuration not stated),n,n,n,60,n,n
CC(=O)Nc1cc(OC(C)=O)c2nonc2c1OC(C)=O,100.6,-5.1,n,x,x,n
c1ccc(CC2CCN(C(c3cccs3)c3nnnn3C3CCCC3)CC2)cc1 (configuration not stated),64,n,n,n,n,n
CCOC(=O)c1cc2c(=O)n3ccccc3nc2n(C(C)C)c1=NC(=O)c1c(-c2ccccc2Cl)noc1C,88,n,n,63,n,n
CC(=O)N(C)c1ccc(NCc2cc(=O)oc3cc(C)c(O)cc23)cc1,x,x,n,n,x,n
C=CCNc1ncnc2c1[nH]c1ccc(C)cc12,83,n,n,n,n,n
Oc1ccc(-c2csc(-c3cccnc3)n2)c(O)c1,n,n,n,n,n,n
COc1ccccc1NC(=S)N(Cc1ccco1)Cc1cc2cc(C)ccc2[nH]c1=O,n,n,n,n,n,n
CC1CC(CCC(=O)NC(=S)Nc2ccc(S(N)(=O)=O)cc2)C(=O)O1 (configuration not stated),n,n,n,n,n,n
O=C(CSc1nnc(-c2ccc(F)cc2)c2ccccc12)Nc1cccc(Cl)c1,n,n,n,60,n,n
CC(=O)CCc1oc2ccc(C)cc2c1-c1ccccc1,x,n,n,n,n,n
CCOC(=O)n1c(=O)n(Cc2ccc(Cl)cc2Cl)c2ccccc21,n,n,n,n,81,n
O=C(c1ccc(F)cc1)C(CCCCCC(CN1CCOCC1)C(=O)c1ccc(F)cc1)CN1CCOCC1 (configuration not stated),99,n,n,n,n,n
CC1CCC(C(C)C)C(OC(=O)Cn2c(-c3ccc(F)cc3)[n+](C)c3ccccc32)C1 (configuration not stated),100,n,n,x,n,n
CCCCCOc1ccc2oc(=O)c3c(c2c1)CCCN3C(=O)CN1CCCC(C(=O)OCC)C1 (configuration not stated),n,n,n,n,n,n
N#Cc1ccc(N[C@@H]2CCN3C(=O)c4ccccc4[C@@H]3C[C@H]2O)cc1,x,x,n,x,x,n
COc1ccc(-c2cc3c(=O)n(CC(=O)N4CCN(C)CC4)ncn3n2)cc1,x,x,n,n,x,n

# High-throughput results deposited in PubChem by several laboratories.
